Activity calls are given as the source filed them. The calls are words filed in the database; no cut-off is given here.
Key:
[1] = tested on: A549; test: Cell cycle arrest in human A549 cells assessed as accumulation at G0/G1 phase at 1 uM after by propidium iodide staining-based fluorescence analysis (reference value: 83.43%); format: functional
[2] = tested on: A549; test: Induction of apoptosis in human A549 cells assessed as caspase 3 activation using Ac-DEVD as substrate at 2 uM after 48 hrs by fluorometric analysis relative to control; format: functional
Outline: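 A-549 cells were seeded at 2.5 × 10⁵/well and treated. Cells were scraped into PBS, pelleted, lysed on ice 20–30 min, and cleared at 13,200 rpm. Lysate was mixed with 2X assay buffer and Ac-DEVD-AFC substrate and reacted 1 h. AFC fluorescence (ex 400, em 505 nm) was read every 5 min, expressed as fold over control. Mean of two experiments in triplicate.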

[3] = tested on: HT-29; test: Anticancer activity against human HT-29 cells after 48 hrs by MTT assay; format: functional, cell-based; conditions: HT-29, 48 h
Outline: (§1)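 MTT assay. Cells seeded at 1 × 10⁴/well in DMEM with 10% FBS and held 24 h at 37 °C in CO₂. Compounds were diluted in culture medium and added alongside vehicle controls, then incubated 48 h. MTT (5 mg/ml stock) was added for 4 h. Supernatant was removed, formazan dissolved in DMSO, and absorbance read at 540 nm.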

[4] = tested on: A549; test: Induction of apoptosis in human A549 cells assessed as cytoplasmic condensation at 2 uM after 24 hrs by Hoechst staining-based fluorescent microscopic analysis; format: functional, cell-based
Outline: (§2)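 A-549 cells (10,000) were grown on 18-mm coverslips for 24 h, given fresh medium, then treated 24 h. Vehicle control was 0.001% DMSO. Hoechst 33258 was added to medium at […]. Apoptotic cells were quantified manually by field counts scoring cytoplasmic condensation, apoptotic bodies, nuclear fragmentation and relative fluorescence.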

[5] = tested on: A-375; test: Anticancer activity against human A375 cells after 48 hrs by MTT assay; format: functional, cell-based; conditions: A-375, 48 h; outline: as §1
[6] = tested on: MCF7; test: Anticancer activity against human MCF7 cells after 48 hrs by MTT assay; format: functional, cell-based; conditions: MCF7, 48 h; outline: as §1
[7] = tested on: A549; test: Cell cycle arrest in human A549 cells assessed as accumulation at subG1 phase at 1 uM after by propidium iodide staining-based fluorescence analysis (reference value: 2.74%); format: functional
[8] = tested on: A549; test: Anticancer activity against human A549 cells after 48 hrs by MTT assay; format: functional, cell-based; conditions: A549, 48 h; outline: as §1
[9] = tested on: ACHN; test: Anticancer activity against human ACHN cells after 48 hrs by MTT assay; format: functional, cell-based; outline: as §1
[10] = tested on: A549; test: Induction of apoptosis in human A549 cells assessed as nuclear fragmentation at 5 uM after 24 hrs by Hoechst staining-based fluorescent microscopic analysis; format: functional, cell-based; outline: as §2
[11] = tested on: A549; test: Induction of apoptosis in human A549 cells assessed as nuclear fragmentation at 2 uM after 24 hrs by Hoechst staining-based fluorescent microscopic analysis; format: functional, cell-based; outline: as §2
[12] = tested on: A549; test: Induction of apoptosis in human A549 cells assessed as presence of apoptotic bodies at 2 uM after 24 hrs by Hoechst staining-based fluorescent microscopic analysis; format: functional, cell-based; outline: as §2
[13] = tested on: A549; test: Cell cycle arrest in human A549 cells assessed as accumulation at G2/M phase at 1 uM after by propidium iodide staining-based fluorescence analysis (reference value: 9.27%); format: functional
[14] = tested on: A549; test: Cell cycle arrest in human A549 cells assessed as accumulation at S phase at 1 uM after by propidium iodide staining-based fluorescence analysis (reference value: 2.74%); format: functional
[15] = tested on: A549; test: Induction of apoptosis in human A549 cells assessed as presence of apoptotic bodies at 5 uM after 24 hrs by Hoechst staining-based fluorescent microscopic analysis; format: functional, cell-based; outline: as §2
[16] = tested on: A549; test: Induction of apoptosis in human A549 cells assessed as cytoplasmic condensation at 5 uM after 24 hrs by Hoechst staining-based fluorescent microscopic analysis; format: functional, cell-based; outline: as §2
[17] = tested on: A549; test: Induction of apoptosis in human A549 cells assessed as induction of DNA fragmentation at 5 uM after 48 hrs by agarose gel electrophoresis; format: functional, cell-based
Outline: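 A-549 cells (1 × 10⁶, six-well plates) were treated 48 h after 24 h attachment. Cells were pelleted, PBS-washed and lysed. Supernatant was treated with 10% SDS and RNase-A for 2 h at 56 °C, then proteinase K for 2 h at 37 °C. DNA was precipitated with ammonium acetate and ice-cold ethanol at −80 °C, pelleted, washed with 80% ethanol, and run for ladder pattern against a 50 bp marker.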

[18] = tested on: A549; test: Cell cycle arrest in human A549 cells assessed as accumulation at G0/G1 phase at 5 uM after by propidium iodide staining-based fluorescence analysis (reference value: 83.43%); format: functional
[19] = tested on: A549; test: Cell cycle arrest in human A549 cells assessed as accumulation at subG1 phase at 5 uM after by propidium iodide staining-based fluorescence analysis (reference value: 2.74%); format: functional
[20] = tested on: A549; test: Cell cycle arrest in human A549 cells assessed as accumulation at S phase at 5 uM after by propidium iodide staining-based fluorescence analysis (reference value: 2.74%); format: functional
[21] = tested on: A549; test: Cell cycle arrest in human A549 cells assessed as accumulation at G2/M phase at 5 uM after by propidium iodide staining-based fluorescence analysis (reference value: 9.27%); format: functional

Question: Which Activity [1] does the source give for `COc1cc([C@@H]2c3cc4c(cc3[C@@H](O[C@@H]3O[C@@H]5CO[C@@H](C)O[C@H]5[C@H](O)[C@H]3O)[C@H]3COC(=O)[C@H]23)OCO4)cc(OC)c1O` [ETOPOSIDE] here?
Answer: 69.82%

Question: And the “fold change (FC)” value [2]?
Answer: 6

Question: What about the IC50 [3] of the same compound?
Answer: 1810 nM

Question: What about the Activity [4] of the same compound?
Answer: Active

Question: And the IC50 [5]?
Answer: 1390 nM

Question: What about the IC50 [6] of the same compound?
Answer: 680 nM

Question: What about the Activity [7] of the same compound?
Answer: 2.89%

Question: And the IC50 [8]?
Answer: 2340 nM

Question: What about the IC50 [9] of the same compound?
Answer: 7610 nM

Question: And the Activity [10]?
Answer: Active

Question: And the Activity [11]?
Answer: Active

Question: What about the Activity [12] of the same compound?
Answer: Active

Question: And the Activity [13]?
Answer: 19.21%

Question: And the Activity [14]?
Answer: 7.23%

Question: What about the Activity [15] of the same compound?
Answer: Active

Question: And the Activity [16]?
Answer: Active

Question: What about the Activity [17] of the same compound?
Answer: Active

Question: Which results are given for `COc1cc([C@@H]2c3cc4c(cc3[C@@H](NC(=O)/C=C/c3ccc(C(F)(F)F)cc3)[C@H]3COC(=O)[C@H]23)OCO4)cc(OC)c1OC`?
Answer: Activity [18]: 39.84%; Activity [1]: 45.23%; fold change (FC) [2]: 4; IC50 [3]: 370 nM; Activity [4]: Active; IC50 [5]: 18000 nM; IC50 [6]: 19200 nM; Activity [7]: 4.51%; IC50 [8]: 2100 nM; IC50 [9]: 2180 nM; Activity [19]: 4.43%; Activity [20]: 10.16%; Activity [10]: Active; Activity [11]: Active; Activity [21]: 43.39%; Activity [12]: Active; Activity [13]: 38.11%; Activity [14]: 9.54%; Activity [15]: Active; Activity [16]: Active; Activity [17]: Active

Question: `COc1cc([C@@H]2c3cc4c(cc3[C@@H](NC(=O)/C=C/c3ccccc3)[C@H]3COC(=O)[C@H]23)OCO4)cc(OC)c1OC` was tested. Which Activity [18] did it give?
Answer: 18.65%

Question: What about the Activity [1] of the same compound?
Answer: 23.39%

Question: And the “fold change (FC)” value [2]?
Answer: 4

Question: What about the IC50 [3] of the same compound?
Answer: 2360 nM

Question: What about the Activity [4] of the same compound?
Answer: Active

Question: And the IC50 [5]?
Answer: 13400 nM

Question: What about the IC50 [6] of the same compound?
Answer: 19700 nM

Question: And the Activity [7]?
Answer: 3.29%

Question: What about the IC50 [8] of the same compound?
Answer: 2700 nM

Question: What about the IC50 [9] of the same compound?
Answer: 3910 nM

Question: And the Activity [19]?
Answer: 2.62%

Question: And the Activity [20]?
Answer: 8.64%

Question: And the Activity [10]?
Answer: Active

Question: What about the Activity [11] of the same compound?
Answer: Active

Question: And the Activity [21]?
Answer: 67.78%

Question: And the Activity [12]?
Answer: Active

Question: What about the Activity [13] of the same compound?
Answer: 61.89%

Question: And the Activity [14]?
Answer: 9.5%

Question: And the Activity [15]?
Answer: Active

Question: What about the Activity [16] of the same compound?
Answer: Active

Question: What about the Activity [17] of the same compound?
Answer: Active

Reference: ChEMBL document CHEMBL1926683, “Synthesis and anticancer activity of 4β-alkylamidochalcone and 4β-cinnamido linked podophyllotoxins as apoptotic inducing agents” (Eur J Med Chem, 2012)
